{"source": "ChEMBL document CHEMBL4513216", "about": "“Probing the Open Global Health Chemical Diversity Library for Multistage-Active Starting Points for Next-Generation Antimalarials” (ACS Infect Dis, 2020)", "data": [{"test": "Toxicity liver stage against HepG2, at 10uM", "assay_type": "cell-based", "set-up": "test concentration 10 uM, cell line HepG2-A16-CD81EGFP", "details": "human, HepG2-A16-CD81EGFP cells; read-out: INHIBITION", "summary_of_the_method": "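Uninfected HepG2-A16-CD81EGFP cells, 3 × 10^3 per well, 1536-well, plated on prespotted compound at 10 μM final, parasite-free screening media added to match infected plates; puromycin 10 μM positive, DMSO 0.5% negative; run in parallel with 48 h PbLuc assay at 37 °C, 5% CO2; viability by CellTiter-Glo luminescence, normalized to controls.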", "units": {"cytotoxicity at 10 µM": "%"}, "values": [{"smiles": "c1cncc(CNCCc2cccs2)c1", "cytotoxicity at 10 µM": -5.68}, {"smiles": "COc1ccc(C[C@H]2CN(C(=O)c3cc(C)no3)CC[C@H]2OC)cc1", "cytotoxicity at 10 µM": 6}, {"smiles": "O=C(Nc1cnccn1)[C@@H]1COC[C@H]2CN(c3ncc(F)cn3)C[C@H]21", "cytotoxicity at 10 µM": -11.7}, {"smiles": "CN(Cc1ccncc1)C1CCC[C@@H]2CN(c3ncccn3)C[C@H]12", "note": "(some centres not stated)", "cytotoxicity at 10 µM": -3.21}, {"smiles": "O=C([C@@H]1CC[C@@H]2[C@@H](CCN2Cc2ccncc2)O1)N1CCCCO1", "cytotoxicity at 10 µM": -3.75}, {"smiles": "Cc1ccc(N2CCCC3(COCCN(c4cnccn4)C3)C2)nn1", "note": "(configuration not stated)", "cytotoxicity at 10 µM": -139}, {"smiles": "COCCC(=O)N1CCC2(CCCN2Cc2ccccc2)C1", "note": "(configuration not stated)", "cytotoxicity at 10 µM": 10.4}, {"smiles": "CC(C)OCCCNC(=O)CC1(Cn2cnnn2)CCCCC1", "cytotoxicity at 10 µM": 9.18}, {"smiles": "COc1ccc(Cl)cc1CNCCCn1ccnc1", "cytotoxicity at 10 µM": 8.32}, {"smiles": "COCCNC(=O)C1CCCN(c2ccc3nncn3n2)C1", "note": "(configuration not stated)", "cytotoxicity at 10 µM": -0.302}, {"smiles": "O=c1[nH]c2c(c(=O)n1C1CCCCC1)CCC2Nc1ccccc1", "note": "(configuration not stated)", "cytotoxicity at 10 µM": 0.795}, {"smiles": "Cc1nc(N2CCCC2)nc2c1CCN(C(=O)CC1CC1)CC2", "cytotoxicity at 10 µM": -9.6}, {"smiles": "Cn1nc(C(=O)NC2CCCC2)cc1NC(=O)C1CC1", "cytotoxicity at 10 µM": 0.754}, {"smiles": "CC1CCCN(C(=O)c2ccc(-c3ccco3)o2)C1", "note": "(configuration not stated)", "cytotoxicity at 10 µM": 4.23}, {"smiles": "Cc1nn(C)c(C)c1-c1cnc(CC2CCNC2)cn1", "note": "(configuration not stated)", "cytotoxicity at 10 µM": -8.41}, {"smiles": "Cc1sc2c(C3CCCN(S(C)(=O)=O)C3)nc(C)n2c1C", "note": "(configuration not stated)", "cytotoxicity at 10 µM": -33}, {"smiles": "c1cncc(CN2CCCC(c3nnc(-c4cnccn4)o3)C2)c1", "note": "(configuration not stated)", "cytotoxicity at 10 µM": -7.36}, {"smiles": "O=C(c1cc(C2CCCCN2C(=O)C2CCC2)n[nH]1)N1CCOCC1", "note": "(configuration not stated)", "cytotoxicity at 10 µM": -14}, {"smiles": "COCC(=O)N1CCC(c2n[nH]c3nccnc23)CC1", "cytotoxicity at 10 µM": -8.38}, {"smiles": "O=C(CCNc1ccc(Br)cn1)NCc1ccncc1", "cytotoxicity at 10 µM": -0.222}, {"smiles": "Cc1c(C(=O)N(C)CC(F)(F)F)nnn1-c1ccccc1Cl", "cytotoxicity at 10 µM": -1.58}, {"smiles": "CC(NS(=O)(=O)N(C)C)c1cccc(-n2cccn2)c1", "note": "(configuration not stated)", "cytotoxicity at 10 µM": -1.46}, {"smiles": "COc1ccccc1CCNC(=O)NCC(=O)Nc1cccnc1", "cytotoxicity at 10 µM": -15.2}, {"smiles": "O=C(NCC(O)c1cccc(F)c1)c1sccc1OC(F)F", "note": "(configuration not stated)", "cytotoxicity at 10 µM": 0.547}, {"smiles": "CC(C)Cn1cnc(S(=O)(=O)Nc2cccnc2-n2cccn2)c1", "cytotoxicity at 10 µM": -1.75}, {"smiles": "CNC(=O)CN1CCC(CN(C)Cc2ccncc2Cl)CC1", "cytotoxicity at 10 µM": -2.87}, {"smiles": "NC(=O)c1cn(CC2CCC2)c(C2CC2)n1", "cytotoxicity at 10 µM": 12.8}, {"smiles": "CCc1noc(C(C)N2CCC(NS(=O)(=O)c3ccccc3)CC2)n1", "note": "(configuration not stated)", "cytotoxicity at 10 µM": 7.87}, {"smiles": "NC(=O)C(NCc1ccc(Cl)s1)c1ccccc1", "note": "(configuration not stated)", "cytotoxicity at 10 µM": 2.8}, {"smiles": "N#CCCN(CC1CC1)S(=O)(=O)c1cccc(Cl)c1", "cytotoxicity at 10 µM": 9.09}, {"smiles": "Cc1ccc(-c2cc(CNC(=O)NC3CCCCNC3=O)on2)cc1", "note": "(configuration not stated)", "cytotoxicity at 10 µM": -145}, {"smiles": "Cc1cc(CN(C2CC2)C(C)C(C)C)on1", "note": "(configuration not stated)", "cytotoxicity at 10 µM": -0.212}, {"smiles": "Cc1cc(Cn2cc(C#N)c(=O)c3ccccc32)on1", "cytotoxicity at 10 µM": 8.83}, {"smiles": "CCOc1ccc2cc(C(=O)NCCNc3ccc(C)nn3)[nH]c2c1", "cytotoxicity at 10 µM": 1.64}, {"smiles": "O=C(NC1CCS(=O)(=O)c2ccccc21)c1sccc1C1CC1", "note": "(configuration not stated)", "cytotoxicity at 10 µM": 3.63}, {"smiles": "CCOc1cc(F)ccc1NC(=O)N(C(C)CS(C)(=O)=O)C1CC1", "note": "(configuration not stated)", "cytotoxicity at 10 µM": 4.11}, {"smiles": "Cc1ccc(S(=O)(=O)N2CC(C)Oc3ncccc32)c(F)c1", "note": "(configuration not stated)", "cytotoxicity at 10 µM": 3.43}, {"smiles": "CC1CCN(C(=O)c2ccc(N(C)Cc3cnn(C)c3)nc2)CC1", "cytotoxicity at 10 µM": -13.8}, {"smiles": "CS(=O)(=O)NC1CCN(C(=O)c2ccc(F)cc2)CC1", "cytotoxicity at 10 µM": 2.3}, {"smiles": "O=C(CCc1ccccc1)N1CCN(C(=O)c2ccc[nH]2)CC1", "cytotoxicity at 10 µM": -5.04}, {"smiles": "CN(CCC(=O)NC1CC1)Cc1ccc(Cl)s1", "cytotoxicity at 10 µM": 7.83}, {"smiles": "COc1ccc(NC(=O)NC(C)c2nc[nH]n2)cc1Cl", "note": "(configuration not stated)", "cytotoxicity at 10 µM": 0.0264}, {"smiles": "CCSc1cc(C(=O)NCCNC(=O)N(C)C)ccn1", "cytotoxicity at 10 µM": -3.63}, {"smiles": "Cc1cc(NC(=O)C(c2cccc(F)c2)N2CCOCC2)sn1", "note": "(configuration not stated)", "cytotoxicity at 10 µM": -3.98}, {"smiles": "CN(Cc1cnn(C)c1)C(=O)NCC1CCS(=O)(=O)C1", "note": "(configuration not stated)", "cytotoxicity at 10 µM": 10.3}, {"smiles": "Cc1n[nH]c(C2CN(C(=O)CCCn3cccn3)CCO2)n1", "note": "(configuration not stated)", "cytotoxicity at 10 µM": -0.138}, {"smiles": "N#CC1(C(=O)NCc2ccc(F)cc2)CCCC1", "cytotoxicity at 10 µM": 7.57}, {"smiles": "COc1ccnc(NC(=O)c2cnccn2)c1", "cytotoxicity at 10 µM": 7.97}, {"smiles": "COCCN1CC(C(=O)Nc2ccc3c(c2)CCC(=O)N3C)CC1=O", "note": "(configuration not stated)", "cytotoxicity at 10 µM": 6.18}, {"smiles": "CN(Cc1nc2ccsc2c(=O)[nH]1)CC1CCCCC1", "cytotoxicity at 10 µM": -1.05}, {"smiles": "CCC1CN(CC(=O)NCCOC)CCO1", "note": "(configuration not stated)", "cytotoxicity at 10 µM": -12.9}, {"smiles": "CCN(CC)C(=O)c1ccc(CNc2ncc(C#N)cc2Cl)cc1", "cytotoxicity at 10 µM": 5.87}, {"smiles": "CC(C)(CCS(C)(=O)=O)CNC(=O)NC1CCCC1(C)C", "note": "(configuration not stated)", "cytotoxicity at 10 µM": 6.7}, {"smiles": "Fc1ccc(-c2cnc(CNC3CCc4ncnn4C3)o2)cc1", "note": "(configuration not stated)", "cytotoxicity at 10 µM": -0.174}, {"smiles": "CC(C)CCNc1nnc(C(C)C)s1", "cytotoxicity at 10 µM": -10.6}, {"smiles": "CN(C)S(=O)(=O)NCC1CCN(Cc2ccccc2F)CC1", "cytotoxicity at 10 µM": -0.768}, {"smiles": "CN(C)C1(CNC(=O)Cc2ccc(F)cc2)CCOCC1", "cytotoxicity at 10 µM": 6.03}]}]}
